Active and inactive are the calls of the source. No cut-off for these calls is given here.
Key:
[1] = Drug degradation in 0.1 M phosphate buffer at pH 7.4 assessed as human butyrylcholinestase-mediated compound hydrolysis rate at 50 uM during first 1 min by spectrophotometric analysis; conditions: pH 7.4, 1 min
Xenopus laevis [2] = organism: Xenopus laevis; test: Inhibition of Xenopus laevis oocyte CNGA1/CNGB1 assessed as inhibition of currents at +50 mV potential at 2 uM by patch-clamp method in presence of 50 uM cGMP
Procedure, shortened: (§1)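 Heteromeric rod CNG channels from oocytes co-injected with CNGA1 and CNGB1 cRNA (33 ng:67 ng, 2:1), held at 16–18 °C and recorded 3–7 days later. Excised inside-out patches were stepped from 0 to −50 to +50 mV with sub-saturating cGMP (50 or 100 µM), with or without blocker. Currents without cGMP were subtracted and filtered at 300 Hz. Block was read at +50 mV.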

Xenopus laevis [3] = organism: Xenopus laevis; test: Inhibition of Xenopus laevis oocyte CNGA1/CNGB1 assessed as inhibition of cGMP-induced currents at +50 mV potential at 1 uM by patch-clamp method in presence of 100 uM cGMP
Procedure, shortened: as §1

[4] = Binding affinity to Xenopus laevis oocyte CNGA1/CNGB1 assessed as inhibition of 2 mM cGMP-induced currents at +50 mV potential at 5 uM by patch-clamp method; conditions: read-out: Kd(app)
Procedure, shortened: (§2)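 Rod CNGA1 plus CNGB1 cRNA (2:1; 33 ng plus 67 ng) co-injected into stage IV–V Xenopus oocytes, held at 16–18 °C. Inside-out excised patches recorded 3–7 days after injection. Channels were maximally activated with 2 mM cGMP, and compound was added. Steps ran from 0 to −50 and +50 mV. Currents with no cGMP were subtracted, and KD was fitted to a single-site block equation (mean ± SD).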

Xenopus laevis [5] = organism: Xenopus laevis; test: Inhibition of Xenopus laevis oocyte CNGA1/CNGB1 assessed as inhibition of currents at +50 mV potential at 2 uM by patch-clamp method in presence of 100 uM cGMP
Procedure, shortened: as §1

Xenopus laevis [6] = organism: Xenopus laevis; test: Inhibition of Xenopus laevis oocyte CNGA1/CNGB1 assessed as inhibition of cGMP-induced currents at +50 mV potential at 1 uM by patch-clamp method in presence of 50 uM cGMP
Procedure, shortened: as §1

[7] = Binding affinity to Xenopus laevis oocyte CNGA1/CNGB1 assessed as inhibition of 2 mM cGMP-induced currents at -50 mV potential at 5 uM by patch-clamp method; conditions: read-out: Kd(app)
Procedure, shortened: as §2

Row | Structure (SMILES) | Drug degradation [1] [nmol/min/mg] | inhibition (Xenopus laevis [2]) | inhibition (Xenopus laevis [3]) | Kd [4] [nM] | inhibition (Xenopus laevis [5]) | inhibition (Xenopus laevis [6]) | Kd [7] [µM]
1 | CCCCCCCCNc1ccc(C(=O)NCCN(C)C)cc1 | 1.2 | – | – | – | – | – | –
2 | CCCCCCCCNc1ccc(C(=O)OCCN(C)C)cc1 | 213 | Active | Active | 1000 | Active | Active | 2.4
3 | CCCCNc1ccc(C(=S)NCCN(C)C)cc1 | – | – | – | 600 | – | – | 3.9
4 | CCCCNc1ccc(C(=O)OCCN(C)C)cc1 [TETRACAINE] | 132 | Active | Active | – | Active | Active | –
5 | CCCCCCCCNc1ccc(C(=S)NCCN(C)C)cc1 | – | – | – | 700 | – | – | 1.8
6 | CCCCNc1ccc(C(=O)NCCN(C)C)cc1 | 8.4 | – | – | 4400 | – | – | 28.6

Reference: ChEMBL document CHEMBL2169831 (J Med Chem, 2011)
